Experimental findings from ChEMBL document CHEMBL1144304, “Benzimidazole derivatives as novel nonpeptide luteinizing hormone-releasing hormone (LHRH) antagonists. Part 1: Benzimidazole-5-sulfonamides” (Bioorg Med Chem Lett, 2005) are described below.

Molecules are shown by their SMILES.

In assay [1] the target is T1, Gonadotropin-releasing hormone receptor (Rattus norvegicus, UniProt P30969).
T1 sequence (P30969 whole entry): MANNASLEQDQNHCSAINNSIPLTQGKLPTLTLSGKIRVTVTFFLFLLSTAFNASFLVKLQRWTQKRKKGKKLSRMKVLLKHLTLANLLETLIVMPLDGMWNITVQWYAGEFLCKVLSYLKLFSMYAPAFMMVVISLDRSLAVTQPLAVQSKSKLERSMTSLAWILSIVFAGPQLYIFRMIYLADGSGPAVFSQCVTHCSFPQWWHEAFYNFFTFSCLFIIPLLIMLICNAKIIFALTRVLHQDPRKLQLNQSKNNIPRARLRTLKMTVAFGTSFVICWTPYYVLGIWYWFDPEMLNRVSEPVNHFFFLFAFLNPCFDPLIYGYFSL
Briefly: Inhibitory concentration towards rat leutinizing releasing hormone receptor. The method, boiled down: (§1)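 CHO cells transfected with human or rat LHRH receptor cDNA, loaded with Fluo-3 AM and preincubated 20 min at 25 °C with varying compound concentrations. Stimulated with LHRH (10 nM for human-receptor cells, 1 nM for rat-receptor cells). Intracellular calcium fluorescence read; inhibition from integral ratio (actual/initial fluorescence). IC50 is the mean of at least two experiments, each in triplicate.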

Assay [2] deals with T2, Gonadotropin-releasing hormone receptor (Homo sapiens, UniProt P30968).
T2 sequence (P30968 whole entry): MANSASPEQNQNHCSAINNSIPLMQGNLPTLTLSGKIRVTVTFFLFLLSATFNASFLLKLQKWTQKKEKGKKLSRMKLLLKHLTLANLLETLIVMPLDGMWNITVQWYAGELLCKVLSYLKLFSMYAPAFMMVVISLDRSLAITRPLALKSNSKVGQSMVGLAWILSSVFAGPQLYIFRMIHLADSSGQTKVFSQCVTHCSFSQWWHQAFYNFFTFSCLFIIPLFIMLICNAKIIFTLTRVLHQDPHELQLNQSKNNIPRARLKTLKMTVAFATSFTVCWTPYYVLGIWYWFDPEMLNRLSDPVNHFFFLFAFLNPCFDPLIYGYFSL
Put plainly: Inhibitory concentration towards human leutinizing releasing hormone receptor. Put shortly:
as §1

In general, IC50 refers to the concentration needed to halve the response being measured. As for `O=S(=O)(NCc1ccc(F)cc1)c1ccc2c(c1)nc(SCCO)n2Cc1ccccc1`, the results for the IC50 in assay [1] and in assay [2] were 600 nM and 270 nM, respectively.
For the compound `CSc1nc2cc(S(=O)(=O)NCc3ccc(F)cc3)ccc2n1Cc1ccccc1`, the values for the IC50 in assay [1] and in assay [2] were 210 nM and 220 nM, respectively.
On the same counts, the results for `CCOc1nc2cc(S(=O)(=O)NCc3ccc(F)cc3)ccc2n1Cc1cccc(Cl)c1` are 1900 nM and 880 nM.
Take `O=S(=O)(NCc1ccc(F)cc1)c1ccc2c(c1)nc(SCCN1CCOCC1)n2Cc1ccccc1`: the results for the IC50 in assay [1] and in assay [2] were 170 nM and 160 nM, respectively.
As to `O=S(=O)(NCc1ccc(F)cc1)c1ccc2c(c1)nc(SCc1ccccn1)n2Cc1ccccc1`, the figures for the IC50 in assay [1] and in assay [2] were 960 nM and 820 nM, respectively.
Take `O=S(=O)(NCc1ccc(F)cc1)c1ccc2c(c1)nc(NCCN1CCOCC1)n2Cc1ccccc1`: the IC50 in assay [1] and in assay [2] was > 10000 nM throughout.
As for `O=S(=O)(NCc1ccc(F)cc1)c1ccc2c(c1)nc(SCCc1cccnc1)n2Cc1ccccc1`, the half-inhibitory concentration (IC50) is 140 nM in assay [1] and 120 nM in assay [2].
For the compound `CCSc1nc2cc(S(=O)(=O)NCc3ccc([N+](=O)[O-])cc3)ccc2n1Cc1ccccc1`, the IC50 in assay [1] was found to be 1200 nM; in assay [2] it was 1100 nM.
As to `CCSc1nc2cc(S(=O)(=O)NCCN3CCOCC3)ccc2n1Cc1ccccc1`, the IC50 in assay [1] and in assay [2] was > 10000 nM throughout.
For `CCSc1nc2cc(S(=O)(=O)NCc3ccc(F)cc3)ccc2n1Cc1ccccc1`, the IC50 came to 200 nM in assay [1] and 250 nM in assay [2].
As for `O=S(=O)(NCc1ccc(F)cc1)c1ccc2c(c1)nc(SCCc1ccccn1)n2Cc1ccccc1`, the 50% inhibitory concentration (IC50) was determined as 280 nM in assay [1] and 230 nM in assay [2].
As for `CCOC(=O)CSc1nc2cc(S(=O)(=O)NCc3ccc(F)cc3)ccc2n1Cc1ccccc1`, the IC50 in assay [1] turned out to be 810 nM; in assay [2], 490 nM.
On the same counts, the results for `CCOc1nc2cc(S(=O)(=O)NCc3ccc(F)cc3)ccc2n1Cc1ccccc1` are 470 nM and 300 nM.
As to `CCSc1nc2cc(S(=O)(=O)NCc3ccc(Cl)cc3)ccc2n1Cc1ccccc1`, the figures for the 50% inhibitory concentration (IC50) in assay [1] and in assay [2] were 330 nM and 280 nM, respectively.
As for `CCOc1nc2cc(S(=O)(=O)NCc3ccc(F)cc3)ccc2n1Cc1ccsc1`, the values for the half-maximal inhibitory concentration (IC50) in assay [1] and in assay [2] were 2000 nM and 1400 nM, respectively.
Take `O=S(=O)(NCc1ccc(F)cc1)c1ccc2c(c1)nc(SCc1ccncc1)n2Cc1ccccc1`: the figures for the half-inhibitory concentration (IC50) in assay [1] and in assay [2] were 240 nM and 320 nM, respectively.
Take `O=S(=O)(NCc1ccc(F)cc1)c1ccc2c(c1)nc(SCCNCc1ccccc1)n2Cc1ccccc1`: the results for the IC50 in assay [1] and in assay [2] were 530 nM and 670 nM, respectively.
Turning to `CCSc1nc2cc(S(=O)(=O)NCc3cccc(OC)c3)ccc2n1Cc1ccccc1`, the IC50 in assay [1] turned out to be 4000 nM; in assay [2], 4800 nM.
Regarding `CCSc1nc2cc(S(=O)(=O)NCc3ccc(F)cc3)ccc2n1CCc1ccccc1`, the half-maximal inhibitory concentration (IC50) in assay [1] and in assay [2] was > 10000 nM throughout.
Turning to `O=S(=O)(NCc1ccc(F)cc1)c1ccc2c(c1)nc(OCCN1CCOCC1)n2Cc1ccccc1`, the IC50 was 3200 nM in assay [1] and 5800 nM in assay [2].
Consider `CCSc1nc2cc(S(=O)(=O)NCc3ccc(OC)cc3)ccc2n1Cc1ccccc1`, for which the IC50 in assay [1] was determined as 940 nM; in assay [2] it was 1100 nM.
Regarding `CCOc1nc2cc(S(=O)(=O)NCc3ccc(F)cc3)ccc2n1CCN1CCOCC1`, the half-inhibitory concentration (IC50) in assay [1] amounted to 7200 nM; in assay [2], 2100 nM.
